What all share (format): functional, organism-based
Assay [1] has as its system Escherichia coli. Put plainly: Antiadherent activity against P-fimbriated Escherichia coli in human erythrocyte assessed as suppression of agglutination using latex beads coated with P receptor analogue at 0.6 mg/ml. The procedure, abridged: (§1)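 Uropathogenic P-fimbriated E. coli from patient urine, grown in tryptose broth 16 h at 37 °C, then overnight on CFA plates. Washed cells at 5 × 10^8/mL in PBS pH 7.0. Compounds in PBS neutralized with 1 N NaOH, 2-fold serial dilutions, 30 µL with 10 µL bacteria for 10 min at RT with shaking. 3% A1 Rh+ human RBCs or P-receptor-coated latex beads added separately, 20 min RT. Agglutination suppression scored microscopically (+/−).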

Assay [2] concerns Escherichia coli. Put plainly: Antiadherent activity against P-fimbriated Escherichia coli in human erythrocyte assessed as suppression of agglutination using latex beads coated with P receptor analogue at 2.4 mg/ml. The procedure, abridged:
as §1

Assay [3] relates to Escherichia coli. Put plainly: Antiadherent activity against P-fimbriated Escherichia coli in human erythrocyte assessed as suppression of agglutination using latex beads coated with P receptor analogue at 0.3 mg/ml. The procedure, abridged: as §1
Assay [4] concerns Escherichia coli. Put plainly: Antiadherent activity against P-fimbriated Escherichia coli in human erythrocyte assessed as suppression of agglutination using latex beads coated with P receptor analogue at 1.2 mg/ml. An outline of the steps: as §1
For assay [5], the system named is Escherichia coli. Put plainly: Antiadherent activity against P-fimbriated Escherichia coli in human erythrocyte assessed as suppression of agglutination using latex beads coated with P receptor analogue at 0.15 mg/ml. An outline of the steps:
as §1

SMILES strings stand for the structures. The source made the active and inactive calls. The calls are words filed in the database; no cut-off is given here.

In the case of `Oc1cc(O)c2c(c1)O[C@H](c1ccc(O)c(O)c1)[C@H](O)[C@H]2c1c(O)cc2c(c1O)[C@@H]1c3c(cc(O)c4c3O[C@H](c3ccc(O)c(O)c3)[C@H](O)C4)O[C@](c3ccc(O)c(O)c3)(O2)[C@@H]1O`, the outcome in assay [1], in assay [2], in assay [3] and in assay [4] was Active. In assay [5], the outcome was inactive.

Take `Oc1cc(O)c2c(c1)O[C@@]1(c3ccc(O)c(O)c3)Oc3cc(O)c4c(c3[C@@H]2[C@H]1O)O[C@H](c1ccc(O)c(O)c1)[C@H](O)C4`: the outcome in assay [1], in assay [3], in assay [4] and in assay [5] was inactive. For the same molecule, in assay [2], the outcome was Active.

Regarding `Oc1cc(O)c2c(c1)O[C@H](c1ccc(O)c(O)c1)[C@H](O)[C@H]2c1c(O)cc(O)c2c1O[C@@]1(c3ccc(O)c(O)c3)Oc3cc(O)c4c(c3[C@@H]2[C@H]1O)O[C@H](c1ccc(O)c(O)c1)[C@H](O)C4`, the result in assay [1], in assay [2] and in assay [4] was Active. In addition, the result in assay [3] and in assay [5] was inactive.

For the molecule `Oc1cc(O)c2c(c1)O[C@H](c1ccc(O)c(O)c1)[C@H](O)[C@H]2c1c(O)cc(O)c2c1O[C@H](c1ccc(O)c(O)c1)[C@H](O)C2`, the outcome in assay [1], in assay [2], in assay [3], in assay [4] and in assay [5] was inactive.

As to `Oc1cc(O)c2c(c1)O[C@H](c1ccc(O)c(O)c1)[C@H](O)C2`, the outcome in assay [1], in assay [2], in assay [3], in assay [4] and in assay [5] was inactive.

As for `Oc1cc(O)c2c(c1)O[C@@]1(c3ccc(O)c(O)c3)Oc3cc(O)c4c(c3[C@@H]2[C@H]1O)O[C@H](c1ccc(O)c(O)c1)[C@H](O)[C@H]4c1c(O)cc(O)c2c1O[C@H](c1ccc(O)c(O)c1)[C@H](O)C2` [CINNAMTANNIN B1], the result in assay [1], in assay [2], in assay [3] and in assay [4] was Active. Also, the Activity entry in assay [5] is on record as “Not Active”.

The values are drawn from ChEMBL document CHEMBL1155581, “A-Type proanthocyanidin trimers from cranberry that inhibit adherence of uropathogenic P-fimbriated Escherichia coli” (J Nat Prod, 2000).
